Reference: ChEMBL document CHEMBL1139366, “Non-peptide macrocyclic histone deacetylase inhibitors” (J Med Chem, 2009)

Tests used:
[1] = target: Histone deacetylase (HDAC1 and HDAC2) (Homo sapiens, UniProt Q13547+Q92769); test: Inhibition of HDAC1/2 from human HeLa cells nuclear extract by cell free fluorimetric assay; type: cell-based
SK-MES-1 = test: Cytotoxicity against human SKMES1 cells after 72 hrs by trypan blue exclusion assay; type: functional, cell-based; conditions: SK-MES-1, 72 h
HMEC = test: Cytotoxicity against HMEC after 72 hrs by trypan blue exclusion assay; type: ADME, cell-based; conditions: Homo sapiens
DU-145 = test: Cytotoxicity against human DU145 cells after 72 hrs by trypan blue exclusion assay; type: functional, cell-based; conditions: DU-145, 72 h
How it was run: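 DU-145 prostate cancer cells kept in recommended complete medium at 37 °C, 5% CO₂, passaged 24 h before dosing. Compounds taken from 10 mM DMSO stocks and diluted in DMSO plus fresh medium, final DMSO 0.1%; control wells got fresh medium only. Viability read by trypan blue staining after 72 h. EC₅₀ = concentration giving 50% loss of viability, from duplicate of four simultaneous experiments.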

NCI-H69 = test: Cytotoxicity against human NCI-H69 cells after 72 hrs by trypan blue exclusion assay; type: functional, cell-based; conditions: NCI-H69, 72 h
[2] = Cytotoxicity against human primary lung fibroblasts after 72 hrs by trypan blue exclusion assay; type: ADME, cell-based; conditions: Fibroblast

Row | IC50 [1] | SMILES | EC50 (SK-MES-1) | EC50 (HMEC) | EC50 (DU-145) | EC50 (NCI-H69) | EC50 [2]
1 | 0.2234 µM | CC[C@H]1OC(=O)[C@H](C)[C@@H](O[C@H]2C[C@@](C)(OC)[C@@H](O)[C@H](C)O2)[C@H](C)[C@@H](O[C@@H]2O[C@H](C)C[C@H](N(C)Cc3ccc(-c4cn(CCCCCCCCCC(=O)NO)nn4)cc3)[C@H]2O)[C@](C)(OC)C[C@@H](C)C(=O)[C@H](C)[C@@H](O)[C@]1(C)O | – | – | – | – | –
2 | 0.037 µM | CC[C@H]1OC(=O)[C@H](C)[C@@H](O[C@H]2C[C@@](C)(OC)[C@@H](O)[C@H](C)O2)[C@H](C)[C@@H](O[C@@H]2O[C@H](C)C[C@H](N(C)Cc3ccc(-c4cn(CCCCCC(=O)NO)nn4)cc3)[C@H]2O)[C@](C)(OC)C[C@@H](C)C(=O)[C@H](C)[C@@H](O)[C@]1(C)O | 2.15 µM | > 10 µM | 2.98 µM | 2.67 µM | > 10 µM
3 | 0.0556 µM | CC[C@H]1OC(=O)[C@H](C)[C@@H](O[C@H]2C[C@@](C)(OC)[C@@H](O)[C@H](C)O2)[C@H](C)[C@@H](O[C@@H]2O[C@H](C)C[C@H](N(C)Cc3ccc(-c4cn(CCCCCCCC(=O)NO)nn4)cc3)[C@H]2O)[C@](C)(OC)C[C@@H](C)C(=O)[C@H](C)[C@@H](O)[C@]1(C)O | 4.89 µM | > 10 µM | 6.97 µM | 5.67 µM | > 10 µM
4 | 0.1071 µM | CC[C@H]1OC(=O)[C@H](C)[C@@H](O[C@H]2C[C@@](C)(OC)[C@@H](O)[C@H](C)O2)[C@H](C)[C@@H](O[C@@H]2O[C@H](C)C[C@H](N(C)Cc3ccc(NC(=O)CCCCCCC(=O)NO)cc3)[C@H]2O)[C@](C)(O)C[C@@H](C)CN(C)[C@H](C)[C@@H](O)[C@]1(C)O [AZITHROMYCINARYLALKYLHYDROXAMIC ACID] | – | – | > 25 µM | – | –

Further lines, the compound ahead of its results:

Row | SMILES | IC50 [1] | EC50 (SK-MES-1) | EC50 (HMEC) | EC50 (DU-145) | EC50 (NCI-H69) | EC50 [2]
5 | CC[C@H]1OC(=O)[C@H](C)[C@@H](O[C@H]2C[C@@](C)(OC)[C@@H](O)[C@H](C)O2)[C@H](C)[C@@H](O[C@@H]2O[C@H](C)C[C@H](N(C)Cc3ccc(-c4cn(CCCCCCCCCC(=O)NO)nn4)cc3)[C@H]2O)[C@](C)(O)C[C@@H](C)CN(C)[C@H](C)[C@@H](O)[C@]1(C)O | 0.2267 µM | – | – | – | – | –
6 | CC[C@H]1OC(=O)[C@H](C)[C@@H](O[C@H]2C[C@@](C)(OC)[C@@H](O)[C@H](C)O2)[C@H](C)[C@@H](O[C@@H]2O[C@H](C)C[C@H](N(C)Cc3ccc(-c4cn(CCCCCCCCC(=O)NO)nn4)cc3)[C@H]2O)[C@](C)(OC)C[C@@H](C)C(=O)[C@H](C)[C@@H](O)[C@]1(C)O | 0.1698 µM | 7.12 µM | > 10 µM | 8.14 µM | 7.29 µM | > 10 µM
7 | CC[C@H]1OC(=O)[C@H](C)[C@@H](O)[C@H](C)[C@@H](O[C@@H]2O[C@H](C)C[C@H](N(C)Cc3ccc(-c4cn(CCCCCC(=O)NO)nn4)cc3)[C@H]2O)[C@](C)(OC)C[C@@H](C)C(=O)[C@H](C)[C@@H](O)[C@]1(C)O | 0.0443 µM | 1.95 µM | > 10 µM | 3.29 µM | 1.92 µM | > 10 µM
8 | CC[C@H]1OC(=O)[C@H](C)[C@@H](O)[C@H](C)[C@@H](O[C@@H]2O[C@H](C)C[C@H](N(C)Cc3ccc(-c4cn(CCCCCCCC(=O)NO)nn4)cc3)[C@H]2O)[C@](C)(OC)C[C@@H](C)C(=O)[C@H](C)[C@@H](O)[C@]1(C)O | 0.123 µM | 4.45 µM | > 10 µM | 5.78 µM | 5.09 µM | > 10 µM
9 | CC[C@H]1OC(=O)[C@H](C)[C@@H](O)[C@H](C)[C@@H](O[C@@H]2O[C@H](C)C[C@H](N(C)Cc3ccc(NC(=O)CCCCCCC(=O)NO)cc3)[C@H]2O)[C@](C)(O)C[C@@H](C)CN(C)[C@H](C)[C@@H](O)[C@]1(C)O [DESCLASINOSE AZITHROMYCINARYLALKYL HYDROXAMATE] | 0.1098 µM | – | – | < 25 µM | – | –
10 | O=C(CCCCCCC(=O)Nc1ccccc1)NO [VORINOSTAT] | – | – | – | 2.12 µM | – | –
